Assays:
[1] = target: T1, Tyrosine-protein phosphatase non-receptor type 1 (Homo sapiens, UniProt P18031); experiment: Inhibition of PTP1B
T1 sequence (P18031 whole entry): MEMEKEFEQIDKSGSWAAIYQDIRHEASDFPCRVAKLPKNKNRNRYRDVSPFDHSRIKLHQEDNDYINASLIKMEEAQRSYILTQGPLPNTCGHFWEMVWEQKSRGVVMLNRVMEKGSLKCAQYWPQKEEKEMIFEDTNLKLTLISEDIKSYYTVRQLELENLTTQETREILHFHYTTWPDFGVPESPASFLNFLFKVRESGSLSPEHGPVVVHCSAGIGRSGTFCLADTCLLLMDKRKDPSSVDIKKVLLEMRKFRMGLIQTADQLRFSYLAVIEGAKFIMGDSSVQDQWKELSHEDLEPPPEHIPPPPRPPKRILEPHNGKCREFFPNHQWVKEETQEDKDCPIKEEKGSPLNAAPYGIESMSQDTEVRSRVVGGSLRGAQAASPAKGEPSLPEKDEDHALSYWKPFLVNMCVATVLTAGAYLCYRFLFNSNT
Outline: (§1)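 Hydrolysis of pNPP at its Km (1 mM) was measured at 30°C in 0.15 M Bis-Tris pH 6.0, ionic strength 150 mM with NaCl, 1.0 mM DTT, 5% DMSO final. Enzyme and compound (0.0128–1000 μM, 5-fold steps) were preincubated 10 min at room temperature, then reacted 20 min. The reaction was quenched with 1 M NaOH and read at 405 nm, with the no-enzyme background subtracted. IC50 came from the fit Vi/V0 = IC50/(IC50+[I]).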

[2] = target: T2, Tyrosine-protein phosphatase non-receptor type 7 (Homo sapiens, UniProt P35236); experiment: Inhibition of HePTP
T2 sequence (P35236 whole entry): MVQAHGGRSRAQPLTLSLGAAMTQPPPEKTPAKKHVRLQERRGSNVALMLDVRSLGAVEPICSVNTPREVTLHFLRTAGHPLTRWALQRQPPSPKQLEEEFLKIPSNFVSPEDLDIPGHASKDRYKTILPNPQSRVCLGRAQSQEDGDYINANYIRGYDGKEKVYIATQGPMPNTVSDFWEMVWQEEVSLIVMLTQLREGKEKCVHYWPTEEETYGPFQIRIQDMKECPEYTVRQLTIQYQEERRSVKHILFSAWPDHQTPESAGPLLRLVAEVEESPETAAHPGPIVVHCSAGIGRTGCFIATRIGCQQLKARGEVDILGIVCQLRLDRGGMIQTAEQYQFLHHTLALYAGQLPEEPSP
Outline: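 pNPP was held at its Km of 2.5 mM for HePTP. Assay at 30°C in 0.15 M Bis-Tris pH 6.0 (ionic strength 150 mM, NaCl), 1.0 mM DTT, 5% DMSO final. Compound (0.0128–1000 μM) and enzyme were preincubated 10 min at RT, then reacted 20 min with substrate. NaOH quench, A405 minus the no-enzyme blank. IC50 fit to Vi/V0 = IC50/(IC50+[I]).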

[3] = target: T3, Tyrosine-protein phosphatase non-receptor type 2 (Homo sapiens, UniProt P17706); experiment: Inhibition of TCPTP; outline: as §1
T3 sequence (P17706 whole entry): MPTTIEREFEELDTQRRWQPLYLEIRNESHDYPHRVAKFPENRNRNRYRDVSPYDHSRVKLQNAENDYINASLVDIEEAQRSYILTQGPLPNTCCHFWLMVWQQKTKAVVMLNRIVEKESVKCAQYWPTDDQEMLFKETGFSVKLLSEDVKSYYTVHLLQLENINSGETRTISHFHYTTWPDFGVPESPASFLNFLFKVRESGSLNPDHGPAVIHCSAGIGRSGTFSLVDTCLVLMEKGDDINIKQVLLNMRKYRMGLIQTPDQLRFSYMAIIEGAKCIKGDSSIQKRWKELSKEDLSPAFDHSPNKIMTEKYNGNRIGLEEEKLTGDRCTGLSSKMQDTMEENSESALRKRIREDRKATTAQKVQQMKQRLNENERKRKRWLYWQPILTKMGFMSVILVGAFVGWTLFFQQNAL

[4] = Inhibition of Yersinia pestis YopH expressed in Escherichia coli
Outline: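 GST-YopH was purified on glutathione-Sepharose and dialysed into 30 mM Tris, 150 mM NaCl, then with 1 mM DTT. Assayed with pNPP at Km (1 mM), 30°C, 0.15 M Bis-Tris pH 6.0, 1.0 mM DTT, 5% DMSO final. Compound (0.0128–1000 μM) was preincubated 10 min at RT, then reacted 20 min. NaOH quench, A405 with the no-enzyme blank subtracted, IC50 by the hyperbolic fit.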

[5] = target: T4, Receptor-type tyrosine-protein phosphatase C (Homo sapiens, UniProt P08575); experiment: Inhibition of CD45; outline: as §1
T4 sequence (P08575 whole entry): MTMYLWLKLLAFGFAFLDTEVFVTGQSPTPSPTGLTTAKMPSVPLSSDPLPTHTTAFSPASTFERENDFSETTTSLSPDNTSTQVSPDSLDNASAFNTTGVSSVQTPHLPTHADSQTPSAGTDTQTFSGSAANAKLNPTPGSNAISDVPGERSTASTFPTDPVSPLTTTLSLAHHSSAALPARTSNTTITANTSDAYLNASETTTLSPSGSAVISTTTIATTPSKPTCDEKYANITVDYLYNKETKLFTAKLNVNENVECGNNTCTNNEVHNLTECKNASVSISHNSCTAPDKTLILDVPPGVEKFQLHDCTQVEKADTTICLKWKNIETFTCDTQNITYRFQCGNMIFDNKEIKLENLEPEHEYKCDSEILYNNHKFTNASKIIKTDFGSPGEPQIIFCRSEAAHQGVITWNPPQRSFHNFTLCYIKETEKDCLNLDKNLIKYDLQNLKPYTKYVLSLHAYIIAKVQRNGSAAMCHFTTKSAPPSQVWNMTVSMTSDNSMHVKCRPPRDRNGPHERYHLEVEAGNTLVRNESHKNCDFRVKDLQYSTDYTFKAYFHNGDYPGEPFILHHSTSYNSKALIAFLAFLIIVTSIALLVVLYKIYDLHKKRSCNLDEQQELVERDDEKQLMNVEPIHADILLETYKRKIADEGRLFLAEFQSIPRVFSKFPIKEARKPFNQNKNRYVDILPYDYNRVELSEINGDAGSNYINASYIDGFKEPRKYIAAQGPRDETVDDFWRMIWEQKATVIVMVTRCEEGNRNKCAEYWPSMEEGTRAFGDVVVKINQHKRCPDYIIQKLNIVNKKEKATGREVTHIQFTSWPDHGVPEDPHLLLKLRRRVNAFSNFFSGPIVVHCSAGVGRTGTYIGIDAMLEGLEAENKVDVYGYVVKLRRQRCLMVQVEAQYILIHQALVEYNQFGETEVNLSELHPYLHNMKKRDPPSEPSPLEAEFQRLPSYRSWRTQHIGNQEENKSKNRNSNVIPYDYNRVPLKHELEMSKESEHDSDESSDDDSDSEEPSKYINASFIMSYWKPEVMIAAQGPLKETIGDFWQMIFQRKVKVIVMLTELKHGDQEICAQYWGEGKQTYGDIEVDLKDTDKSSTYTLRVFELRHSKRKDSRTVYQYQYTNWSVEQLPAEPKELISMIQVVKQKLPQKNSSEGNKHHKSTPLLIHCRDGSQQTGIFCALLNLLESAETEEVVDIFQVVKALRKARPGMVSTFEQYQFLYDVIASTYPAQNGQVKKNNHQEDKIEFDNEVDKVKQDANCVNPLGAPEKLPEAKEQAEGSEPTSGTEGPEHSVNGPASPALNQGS

[6] = target: Dual specificity protein phosphatase 3 (Homo sapiens, UniProt P51452); experiment: Inhibition of VHR
Chain of Dual specificity protein phosphatase 3 (P51452 whole entry): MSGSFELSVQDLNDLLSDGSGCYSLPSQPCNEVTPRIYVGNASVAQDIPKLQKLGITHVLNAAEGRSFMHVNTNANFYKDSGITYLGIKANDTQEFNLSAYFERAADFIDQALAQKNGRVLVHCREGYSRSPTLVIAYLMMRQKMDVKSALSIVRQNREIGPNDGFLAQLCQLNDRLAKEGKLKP
Outline: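 VHR was assayed with pNPP at its Km of 1.5 mM, at 30°C in 0.15 M Bis-Tris pH 6.0 (150 mM ionic strength, NaCl), 1.0 mM DTT, 5% DMSO final. Eight compound concentrations from 0.0128 to 1000 μM were preincubated 10 min at RT, then reacted 20 min. NaOH quench, read at 405 nm with the enzyme-free blank corrected. IC50 from Vi/V0 = IC50/(IC50+[I]).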

Row | SMILES | IC50 [1] | IC50 [2] | IC50 [3] | IC50 [4] | IC50 [5] | IC50 [6]
1 | CC1(C)CC(NC(=O)/C=C/c2ccc(-c3ccc(O)c(C(=O)O)c3)o2)CC(C)(C)N1[O] | 24 µM | 7.5 µM | 14 µM | 3 µM | 14 µM | 12 µM
2 | COC(=O)c1cc(-c2ccc(CNC3CC(C)(C)N([O])C(C)(C)C3)o2)ccc1O | > 1000 µM | > 1000 µM | > 1000 µM | > 1000 µM | > 1000 µM | 850 µM
3 | COC(=O)c1cc(NC(=O)CCCC(=O)NC2CC(C)(C)N([O])C(C)(C)C2)ccc1O | > 1000 µM | > 1000 µM | > 1000 µM | > 1000 µM | > 1000 µM | > 1000 µM
4 | CC1(C)CC(NC(=O)/C=C/c2ccc(-c3cccc([N+](=O)[O-])c3)o2)CC(C)(C)N1[O] | 1000 µM | 211 µM | 260 µM | 46 µM | > 1000 µM | 200 µM
5 | CC1(C)CC(NC(=O)/C=C/c2ccc(-c3ccc([N+](=O)[O-])cc3)o2)CC(C)(C)N1[O] | > 1000 µM | > 1000 µM | > 1000 µM | 47 µM | > 1000 µM | 1000 µM
6 | CC1(C)CC(NCc2ccc(-c3ccc(O)c(C(=O)O)c3)o2)CC(C)(C)N1[O] | > 1000 µM | > 1000 µM | 685 µM | 50 µM | > 1000 µM | 241 µM
7 | CC1(C)CC(NC(=O)CCCC(=O)Nc2ccc(O)c(C(=O)O)c2)CC(C)(C)N1[O] | > 1000 µM | > 1000 µM | > 1000 µM | 336 µM | > 1000 µM | 1000 µM

— ChEMBL document CHEMBL1147128, “Development of molecular probes for second-site screening and design of protein tyrosine phosphatase inhibitors” (J Med Chem, 2007)
